MrgX1 antagonist – human MrgX1 receptor antagonism, primary screen. B-score at 10 µM. AID 588676. MRGX1-HEK293 calcium flux, Fluo-4, BAM8-22 antagonism; active compounds read low. 1.3% of 310,000 active;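 active = calcium-response B-score plate-corrected more than 3 library SD below zero, starting fluorescence within 5 deviations, no agonist response on first addition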;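 note: peak minus trough fluorescence over baseline after final BAM8-22 challenge near maximal dose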
Target sequence (Q96LB2 whole entry, looked up): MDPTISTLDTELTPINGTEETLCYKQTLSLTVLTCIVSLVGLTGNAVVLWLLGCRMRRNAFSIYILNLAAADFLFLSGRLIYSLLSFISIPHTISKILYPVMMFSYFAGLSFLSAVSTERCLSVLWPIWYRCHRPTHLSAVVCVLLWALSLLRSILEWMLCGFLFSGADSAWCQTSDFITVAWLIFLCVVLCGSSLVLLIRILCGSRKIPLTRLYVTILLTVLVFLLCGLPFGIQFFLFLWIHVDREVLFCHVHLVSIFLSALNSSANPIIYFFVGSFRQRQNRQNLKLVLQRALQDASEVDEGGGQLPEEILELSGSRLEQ
RGS4 inh – inhibitors of human RGS4; AID 463165; HEK293 M3R/RGS4 inducible, Fluo-4 calcium flux; active compounds read high; triggered by carbachol at its EC20; B-score at 10 µM; P49798; 0.45% of 310,000 active;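 active = B-score, a plate-corrected calcium signal, over three deviations above library mean, with baseline fluorescence within five deviations of library mean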;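 note: RGS4 expression induced by doxycycline in cells with stable M3 receptor; B-score is computed from the integrated fluorescence ratio over baseline after carbachol; higher B-score means a larger calcium signal and so more RGS4 inhibition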
Target sequence (P49798 whole entry, looked up): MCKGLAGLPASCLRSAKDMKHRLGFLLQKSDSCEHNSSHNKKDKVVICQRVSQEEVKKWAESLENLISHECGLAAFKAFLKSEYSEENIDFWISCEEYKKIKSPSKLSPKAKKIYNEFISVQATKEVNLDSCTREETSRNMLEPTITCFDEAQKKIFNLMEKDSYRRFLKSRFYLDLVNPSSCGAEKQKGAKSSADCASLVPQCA
RGS4 act – potentiators or activators of RGS4; HEK293 M3R/inducible RGS4, carbachol calcium flux Fluo4; active compounds read low; B-score at 10 µM; 0.92% of 310,000 active; AID 463111;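 active = B-score of the integrated calcium signal more than 4 SD below the library mean, with starting fluorescence not abnormally high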;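 note: negative B-score means reduced calcium response which marks RGS4 activation or potentiation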
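test system = M3R-expressing HEK293 line, RGS4 induced by doxycycline | probe or stimulus = carbachol at ECmax as muscarinic agonist stimulus | timing = dye loading 30 min 37 °C, buffer rest 30 min RT | signal = calcium dye Fluo4 fluorescence | evaluation = B score from integrated fluorescence ratio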
MrgX1 PAM – human MrgX1 positive allosteric modulation, primary screen; AID 588675; B-score at 10 µM; 0.63% of 310,000 active; MrgX1-HEK293, Fluo-4 calcium flux, FDSS; active compounds read high;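 active = plate-corrected calcium response at least 3 library SD above typical, normal starting fluorescence, not activating the receptor alone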;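 note: compound read alongside a low EC10 to EC30 dose of BAM8-22 agonist; peak minus trough fluorescence over baseline measured at the second addition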
MrgX1 ag – human MrgX1 receptor agonism, primary screen; MrgX1-HEK293 cells, Fluo-4 calcium fluorescence, agonist mode; active compounds read high; B-score at 10 µM; 0.44% of 310,000 active;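 active = calcium response B-score plate-corrected fluorescence ratio at least 3 library SD, with starting fluorescence B-score inside 5 SD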
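Material: MrgX1-expressing HEK293 cells; input: 15,000 cells per well; doses: test compound given as first of three sequential additions; schedule: overnight plating before 1 h dye loading; technique: Fluo-4 NW calcium-flux fluorescence, kinetic read; evaluation: baseline-normalised fluorescence change ratio, B-scored; control set: plate-wise positive and negative controls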
Starred values were filed as active, the others as inactive. Compounds with a hit are over-represented: about 3.5% of the library has one in this group of screens.

O=S(=O)(Nc1cc(Cl)ccc1N1CCCCC1)c1cccs1 was read as MrgX1 antagonist -13.2*, RGS4 inh inactive, RGS4 act inactive, MrgX1 PAM inactive and MrgX1 ag inactive.
Screening COc1ccc(/C=C(\NC(=O)c2ccc(C)cc2)C(=O)Nc2c(C)n(C)n(-c3ccccc3)c2=O)cc1 returned MrgX1 antagonist inactive, RGS4 inh inactive, RGS4 act inactive, MrgX1 PAM inactive and MrgX1 ag inactive.
`CN(C)CCCOc1cccc(Oc2ccccc2)c1` gave MrgX1 antagonist inactive, RGS4 inh inactive, RGS4 act -7.53*, MrgX1 PAM inactive and MrgX1 ag inactive.
O=C1NC(=S)S/C1=C/c1ccc(N2CCOCC2)o1 was read as MrgX1 antagonist inactive, RGS4 inh inactive, RGS4 act inactive, MrgX1 PAM inactive and MrgX1 ag inactive.
For CC(C)(C)C(=O)Nc1nnc(SCC(=O)NC2CCCC2)s1 the results were MrgX1 antagonist inactive, RGS4 inh inactive, RGS4 act inactive, MrgX1 PAM inactive and MrgX1 ag inactive.
Screening O=S(=O)(Nc1nc2ccccc2nc1Nc1cccc(S(=O)(=O)N2CCCCC2)c1)c1ccccc1 returned MrgX1 antagonist inactive, RGS4 inh inactive, RGS4 act inactive, MrgX1 PAM inactive and MrgX1 ag inactive.
For CCCCn1c(SCc2cccc([N+](=O)[O-])c2)nc2ccsc2c1=O the results were MrgX1 antagonist inactive, RGS4 inh inactive, RGS4 act -8.05*, MrgX1 PAM inactive and MrgX1 ag inactive.
CCn1c(C)nc2cc(C(=O)NNC(=O)CCC3CCCCC3)ccc21 was read as MrgX1 antagonist inactive, RGS4 inh inactive, RGS4 act inactive, MrgX1 PAM inactive and MrgX1 ag inactive.
O=C(Nc1cccn(Cc2c(Cl)cccc2Cl)c1=O)c1c(Cl)cccc1Cl was read as MrgX1 antagonist inactive, RGS4 inh inactive, RGS4 act inactive, MrgX1 PAM inactive and MrgX1 ag inactive.
COc1ccccc1C(C)NC(=O)c1ccccc1SCC(=O)N1CCCC1 (centres undefined) was read as MrgX1 antagonist inactive, RGS4 inh inactive, RGS4 act inactive, MrgX1 PAM inactive and MrgX1 ag inactive.
Cc1nn(-c2ccccc2)c(Cl)c1/C=C1/C(=N)N2N=C(C(C)C)SC2=NC1=O was read as MrgX1 antagonist inactive, RGS4 inh inactive, RGS4 act inactive, MrgX1 PAM 9.63* and MrgX1 ag inactive.
C/C(=N\NC(=O)C(O)c1ccccc1)c1ccc(Br)s1 (centres undefined) was read as MrgX1 antagonist inactive, RGS4 inh inactive, RGS4 act inactive, MrgX1 PAM inactive and MrgX1 ag inactive.
O=C1CCN1C1(C(=O)NC2CCCCC2)CCCC1 was read as MrgX1 antagonist inactive, RGS4 inh inactive, RGS4 act inactive, MrgX1 PAM inactive and MrgX1 ag inactive.
For O=c1cc(C(F)(F)F)nc(SCc2cccc3ccccc23)[nH]1 the results were MrgX1 antagonist -5.13*, RGS4 inh inactive, RGS4 act inactive, MrgX1 PAM inactive and MrgX1 ag inactive.
Screening CC(C)COP(=O)(CNC(=O)CN1C(=O)c2ccccc2S1(=O)=O)OCC(C)C returned MrgX1 antagonist inactive, RGS4 inh inactive, RGS4 act inactive, MrgX1 PAM inactive and MrgX1 ag inactive.
`CC1(C)N=C(/C=N/O)CN1O` gave MrgX1 antagonist inactive, RGS4 inh inactive, RGS4 act inactive, MrgX1 PAM inactive and MrgX1 ag inactive.
Screening O=C1CCCc2nc(N3CCN(C(c4ccccc4)c4ccccc4)CC3)ncc21 returned MrgX1 antagonist inactive, RGS4 inh inactive, RGS4 act -7.04*, MrgX1 PAM inactive and MrgX1 ag inactive.
Screening COc1ccc2cc(/C=C3\SC(=S)NC3=O)c(N3CCOCC3)nc2c1 returned MrgX1 antagonist -6.92*, RGS4 inh inactive, RGS4 act inactive, MrgX1 PAM inactive and MrgX1 ag inactive.
Screening COc1cccc(SCc2noc(C(=O)NC(C)C)c2C(=O)NC(C)C)c1 returned MrgX1 antagonist inactive, RGS4 inh inactive, RGS4 act inactive, MrgX1 PAM inactive and MrgX1 ag inactive.
O=C(Nc1ccccc1Cl)C1(c2ccccc2)CC1(Cl)Cl (centres undefined) was read as MrgX1 antagonist inactive, RGS4 inh inactive, RGS4 act -7.03*, MrgX1 PAM inactive and MrgX1 ag inactive.
`CC(=O)c1ccccc1Oc1cc(NN2CCCCC2)c([N+](=O)[O-])cc1[N+](=O)[O-]` gave MrgX1 antagonist inactive, RGS4 inh inactive, RGS4 act -8.28*, MrgX1 PAM inactive and MrgX1 ag inactive.
Screening CCC(C)(C)c1ccc(OCCCC[n+]2cccc(C)c2C)c(C(C)(C)CC)c1 returned MrgX1 antagonist -5.34*, RGS4 inh inactive, RGS4 act inactive, MrgX1 PAM inactive and MrgX1 ag inactive.
Screening O=c1c(-c2ccc(O)cc2)coc2cc(O)ccc12 returned MrgX1 antagonist -7.84*, RGS4 inh inactive, RGS4 act inactive, MrgX1 PAM inactive and MrgX1 ag inactive.
Screening CN(C)CC/C=C1/c2ccccc2Sc2c(O)cc(Cl)cc21 returned MrgX1 antagonist inactive, RGS4 inh inactive, RGS4 act -7.34*, MrgX1 PAM inactive and MrgX1 ag inactive.
COc1ccc(/C=C/C(=O)c2cc(Cl)cc(Cl)c2O)c(OC)c1 was read as MrgX1 antagonist inactive, RGS4 inh inactive, RGS4 act inactive, MrgX1 PAM inactive and MrgX1 ag inactive.
`O=C(Nc1cccc(S(=O)(=O)N2CCOCC2)c1)c1ccc2c(=O)n3c(nc2c1)CCCCC3` gave MrgX1 antagonist inactive, RGS4 inh inactive, RGS4 act -7.34*, MrgX1 PAM inactive and MrgX1 ag inactive.
For O=C(COc1ccc2c(c1)OCO2)Nc1cccc(F)c1 the results were MrgX1 antagonist inactive, RGS4 inh inactive, RGS4 act inactive, MrgX1 PAM inactive and MrgX1 ag inactive.
CC(C)OCC(O)CN1CCNCC1 (centres undefined) was read as MrgX1 antagonist inactive, RGS4 inh inactive, RGS4 act inactive, MrgX1 PAM inactive and MrgX1 ag inactive.
`Cc1ccc(-n2ncc3c(N4CCCC4)ncnc32)c(C)c1` gave MrgX1 antagonist inactive, RGS4 inh inactive, RGS4 act inactive, MrgX1 PAM inactive and MrgX1 ag inactive.
For COc1ccc(CNC(=O)C(C)n2nc(C)n3c(cc4occc43)c2=O)cc1 (centres undefined) the results were MrgX1 antagonist -8.11*, RGS4 inh inactive, RGS4 act inactive, MrgX1 PAM inactive and MrgX1 ag inactive.
